# Screening results as filed in PubChem.
# Shown are actives, neighbours in structure and some others; about 2.3% of the full set was active somewhere.
# PDI turbidity = blocks human protein disulfide isomerase activity; PDI insulin aggregation turbidity, A650, 90 min; inhibition, % at 10 µM; P07237; AID 588391; 350,000 tested, 0.052% active;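 active = mean inhibition across replicates of 30% or more, whatever share of single replicates reach that level; inconclusive = mean inhibition below 30% while every single replicate reaches 30%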
# DENV2 CPE = DENV2-induced cell death inhibition; DENV2-infected cells, cytopathic effect rescue, plate reader; CPE inhibition, % at 9.99 µM; 350,000 tested, 1.7% active; in the data active = CPE inhibition above about 20%, passing the limit was not always enough; inconclusive = no clear call, values can overlap the other calls; tested in BHK-21 cells
# Statin myotox sup = suppression of simvastatin myotoxicity; C2C12 myotubes + simvastatin, ATP luminescence, 48 h; scaled: DMSO 0, geranylgeraniol control 100; rescue of ATP level, % at 7.49 µM; 330,000 tested, 0.78% active;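 active = mean ATP rescue above about 67%, or every replicate alone reaching that limit, limit read from the data, passing the limit was not always enough; inconclusive = no clear call, values can overlap the other calls; inactive = mean under the limit and some replicate under it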;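 also: myotubes were challenged with 10 µM simvastatin during compound exposure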
# ERp5 block = ERp5 (human) disulfide isomerase inhibition; Q15084; ERp5 insulin aggregation, absorbance 650 nm, 90 min; inhibition, % at 9.99 µM; 350,000 tested, 0.05% active; AID 651711;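 active = mean replicate inhibition above about 25%, with every replicate also reaching it, limit read from the data, passing the limit was not always enough; inconclusive = only one of those two criteria met; inactive = neither criterion met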
# Target sequence (Q15084 whole entry, looked up): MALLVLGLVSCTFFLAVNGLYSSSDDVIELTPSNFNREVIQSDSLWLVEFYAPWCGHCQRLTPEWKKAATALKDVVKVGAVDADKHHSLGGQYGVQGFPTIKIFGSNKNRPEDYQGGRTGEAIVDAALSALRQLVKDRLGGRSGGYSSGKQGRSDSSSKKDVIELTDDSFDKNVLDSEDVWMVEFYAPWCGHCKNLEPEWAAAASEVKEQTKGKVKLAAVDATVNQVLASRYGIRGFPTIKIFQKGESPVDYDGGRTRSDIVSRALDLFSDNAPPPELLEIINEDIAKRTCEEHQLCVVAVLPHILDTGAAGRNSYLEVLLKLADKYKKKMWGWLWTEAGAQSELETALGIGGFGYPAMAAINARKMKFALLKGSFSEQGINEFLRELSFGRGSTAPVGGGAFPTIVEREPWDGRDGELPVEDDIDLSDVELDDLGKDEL
# Cneo AK release = causes C. neoformans cell lysis. adenylate kinase release luminescence, 4 h; normalised: neutral wells 0, clomiphene wells 100. 360,000 tested, 0.2% active. AID 651654. lysis activity, % at 15 µM;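 active = mean lysis activity across replicates of at least 80%, whatever share of replicates individually reach that level; inactive = mean lysis activity below 80%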
#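 Schedule: static 4 h at 37 °C with compound, 1 h detection; system: C. neoformans cells; benchmarks: Clomiphene as positive control; buffer or medium: fresh YPD medium; measure: luminescence rise reflecting yeast cell lysis; measured by: luminescent adenylate kinase detection reagent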
# CFTR F508del cor = correctors of CFTR F508del function in bronchial epithelial cells | CFBE cells, YFP halide quenching; stimulated with forskolin plus potentiator P3; % fluorescence drop versus neutral controls | 350,000 tested, 0.36% active | activity (quench increase), % at 7.58 µM | AID 720511;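 active = mean added fluorescence quench of at least 8% versus neutral control, with both replicates also reaching 8%; inconclusive = only one of the mean or replicate conditions met; inactive = mean below 8% and not both replicates reaching 8%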;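 also: cells transiently co-express mutant CFTR-F508del with the halide-sensitive YFP; corrector assay measuring rescue of mutant channel to the surface after 24 h compound exposure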
# Numbers stand for hits; - = inactive; ? = inconclusive; . = not tested or not shown; ! = not confirmed by another sample.
SMILES,PDI turbidity,DENV2 CPE,Statin myotox sup,ERp5 block,Cneo AK release,CFTR F508del cor
CSc1ccccc1NC(=O)c1ccccc1N(C)S(C)(=O)=O,-,.,-,.,-,.
COC(=O)CCC(=O)N1CCOCCOCCN(C(=O)CCC(=O)OC)CCOCCOCC1,-,.,.,.,-,.
Cc1ccc(S(=O)(=O)Nc2ccc3c(c2)C(=O)N([C@H](C)CO)C[C@H](C)[C@H](CN(C)Cc2ccccc2)O3)cc1,.,-,-,-,-,-
Cc1cc(C)n2c(NC3CCCC3)c(-c3cccnc3)nc2n1,.,22,.,-,.,-
Cc1noc(C)c1NC(=O)N(C)C[C@@H]1OCCCC[C@H](C)Oc2ccc(N(C)C)cc2C(=O)N([C@@H](C)CO)C[C@@H]1C,.,-,-,-,-,-
O=C(C1=C[C@@H](c2ccccc2)C[C@@H](OCCCCO)O1)N1CCN(Cc2ccc3c(c2)OCO3)CC1,-,21.3!,-,-,-,-
CC[C@H](C)C(=O)O[C@H]1C[C@@H](C)C=C2C=C[C@H](C)[C@H](CC[C@@H]3C[C@@H](O)CC(=O)O3)[C@H]21,-,35.6!,-,-,-,-
COc1ccc(NC(=O)N(C)C[C@H]2OCCCC[C@@H](C)Oc3ccc(NC(=O)Nc4ccc5c(c4)OCO5)cc3C(=O)N([C@@H](C)CO)C[C@H]2C)cc1,.,70,-,-,-,-
COc1ccccc1-c1nnc2sc(-c3ccc(N(C)C)cc3)nn12,-,42.1,.,-,-,.
Cc1noc(C)c1NC(=O)N[C@H]1CC[C@H](CCNC(=O)C2CCCC2)O[C@@H]1CO,.,20.3,-,-,-,-
C[C@@H]1CCCCO[C@H](CN(C)S(=O)(=O)c2cccs2)[C@H](C)CN([C@@H](C)CO)C(=O)c2cc(NS(=O)(=O)c3ccc(Cl)cc3)ccc2O1,.,31.4,.,-,-,-
C[C@@H]1CCCCO[C@H](CN(C)S(=O)(=O)c2ccc(Cl)cc2)[C@H](C)CN([C@H](C)CO)C(=O)c2cc(NS(=O)(=O)c3cccs3)ccc2O1,.,-,.,-,-,-
O=C(CCCSc1nc(-c2ccco2)cc(C(F)(F)F)n1)NCc1cccs1,-,.,126,.,-,.
CCCC(=O)Nc1ccc2c(c1)OC[C@H](C)NC[C@H](C)[C@@H](OC)CN(C)C2=O,.,-,.,-,.,-
COc1ccc(S(=O)(=O)Nc2ccc3c(c2)CC(=O)N([C@H](C)CO)C[C@H](C)[C@H](CN(C)S(=O)(=O)c2ccc(Cl)cc2)O3)cc1,.,-,-,-,-,-
COCC(=O)N1CC(=O)N2[C@@H](CO)[C@@H](c3ccc(Br)cc3)[C@@H]2C1,.,29,.,-,.,-
Cc1ccccc1S(=O)(=O)NCC[C@@H]1CC[C@H](NC(=O)C2CCCC2)[C@@H](CO)O1,.,22.9,-,-,-,-
CCCCC(=NCCc1c(C)[nH]c2ccc(OC)cc12)C1=C(O)CC(c2ccccc2)CC1=O (stereo not given),-,-,.,-,.,10.9
CO[C@@H]1CN(C)C(=O)c2cc(NC(=O)Nc3ccccc3F)ccc2OC[C@@H](C)N(CC2CC2)C[C@H]1C,.,-,-,-,-,-
Cc1noc(C)c1S(=O)(=O)Nc1ccc2c(c1)CC(=O)N([C@H](C)CO)C[C@H](C)[C@@H](CN(C)Cc1ccc(C(=O)Nc3ccccc3N)cc1)O2,.,39.9,.,-,.,-
CNC(=O)c1ccc(-c2ccc(F)cc2)s1,-,.,69.4,.,-,.
CC(C)(C)OC(=O)CNC(=O)c1[nH]cnc1C(=O)NC1CCN(C(=O)OC(C)(C)C)CC1,.,-,.,-,.,-
COCC(=O)Nc1ccc2c(c1)[C@@H]1C[C@H](CC(=O)NCc3ccccc3F)O[C@H](CO)[C@@H]1O2,.,-,-,-,-,-
COC(=O)c1ccc(C2CC(=O)NC3=C2C(=O)CCC3)cc1 (stereo not given),-,.,114,.,-,.
C[C@@H]1CCCCO[C@H](CN(C)C(=O)Nc2ccc(F)cc2)[C@@H](C)CN([C@@H](C)CO)C(=O)c2cc(NS(=O)(=O)c3cn(C)cn3)ccc2O1,.,-,.,-,-,-
SMILES,PDI turbidity,DENV2 CPE,Statin myotox sup,ERp5 block,Cneo AK release,CFTR F508del cor
Cc1ccc(S(=O)(=O)N(C)C[C@H]2Oc3ccc(NS(=O)(=O)c4ccc(Cl)cc4)cc3CC(=O)N([C@H](C)CO)C[C@H]2C)cc1,.,-,-,-,-,-
O=S(=O)(N[C@@H]1CC[C@@H](CCn2cc(-c3ccccn3)nn2)O[C@H]1CO)c1cccc(Cl)c1,.,37,-,-,-,-
O=C(Oc1ccc(N2C(=O)CCC2=O)cc1)c1ccco1,-,.,-,.,-,.
O=C(CC1SC(=O)N(c2ccccc2)C1=O)Nc1ccc(Br)cc1 (stereo not given),-,-,.,-,-,-
CC(C)NC(=O)N(C)C[C@H]1OCCCC[C@@H](C)Oc2ccc(NC(=O)c3ccccc3)cc2C(=O)N([C@@H](C)CO)C[C@@H]1C,.,-,.,-,91.5,-
Cc1noc(C)c1S(=O)(=O)N(C)C[C@@H]1Oc2ccc(NC(=O)Nc3cccc4ccccc34)cc2CC(=O)N([C@H](C)CO)C[C@@H]1C,.,-,-,-,-,-
CS(=O)(=O)N1CCN(C(=O)c2ccccc2F)CC1,-,.,94.5,.,-,.
C[C@H]1CN([C@@H](C)CO)C(=O)c2cc(C3=CCCCC3)cnc2O[C@@H]1CN(C)Cc1cccnc1,.,-,-,-,-,-
CCn1c(SCC(=O)Nc2ccc(S(=O)(=O)Nc3ccccn3)cc2)nnc1-c1ccncc1,-,.,94.7,.,-,.
O=C1N(Cc2ccccc2)Cc2ccccc2[C@@H]2OC(c3ccc(OCCCO)cc3)=N[C@]12Cc1ccccc1,.,26,.,-,-,-
C[C@@H]1CN([C@H](C)CO)C(=O)c2cc(C#CC3CCCCC3)cnc2O[C@@H]1CN(C)Cc1cncnc1,.,-,-,-,-,-
COc1cc(C(=O)N2CCNCC2)cc(OC)c1OC,-,-,-,-,-,-
CC(C)(C)C(=O)N1CCN(c2ccc(NC(=O)c3ccc([N+](=O)[O-])o3)cc2)CC1,-,-,133,-,-,-
COCCNC(=O)c1cc(-c2ccc(-c3ccccc3)cc2)nc2ccccc12,-,-,-,-,-,9.9
C[C@@H]1CN([C@@H](C)CO)C(=O)Cc2cc(NC(=O)Nc3ccc(F)cc3)ccc2O[C@@H]1CN(C)Cc1ccc(Oc2ccccc2)cc1,.,-,-,-,-,-
C[C@@H]1CCCCO[C@H](CN(C)S(=O)(=O)c2cccs2)[C@@H](C)CN([C@@H](C)CO)C(=O)c2cc(NC(=O)CCC(F)(F)F)ccc2O1,.,?,.,-,94,-
C[C@@H]1CCCCO[C@@H](CN(C)Cc2ccc(C(=O)O)cc2)[C@@H](C)CN([C@@H](C)CO)C(=O)c2cc(NC(=O)C3CCCCC3)ccc2O1,.,38,.,-,-,-
CO[C@@H](CN(C)S(=O)(=O)c1cn(C)cn1)[C@@H](C)CN(C(=O)Nc1ccc(C(F)(F)F)cc1)[C@H](C)CO,.,-,-,-,-,-
C[C@@H]1CN([C@H](C)CO)C(=O)c2cccc(NC(=O)Nc3ccc(C(F)(F)F)cc3)c2O[C@@H]1CN(C)C(=O)Nc1ccccc1,.,43.2,-,-,-,-
CCNC(=O)C[C@H]1CC[C@@H]2[C@H](COC[C@H](O)CN2C(=O)C2CC2)O1,.,-,-,-,-,-
O=C(Nc1ccncc1)Nc1ccc(Cl)cc1Cl,-,71.4,-,-,-,-
